Calls of active or inactive are those of the source. The rule behind the calls is not given here.
How the values were obtained:
[1] = system: Plasmodium falciparum; assay: Antiplasmodial activity against chloroquine-sensitive Plasmodium falciparum MRC-02 infected in human erythrocyte assessed as inhibition of schizont maturation after 24 hrs; assay type: functional, organism-based; conditions: MRC-02, 24 h
Summary of the method: (§1)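 Sorbitol-synchronised ring-stage culture in human B+ erythrocytes, in RPMI-1640 with 25 mM HEPES, 10% AB+ serum and 0.2% bicarbonate under 5% CO2. Parasitaemia was set at 1–1.5%. Cultures were exposed to two-fold serial dilutions for 24 h at 37 °C (ethanol ≤0.5% final), duplicate wells per dose. Schizonts per 100 asexual parasites were counted on Giemsa smears. Inhibition = (1−Nt/Nc)×100.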

[2] = Cytotoxicity against human HeLa cells after 72 hrs by neutral red uptake assay; assay type: cell-based
Summary of the method: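 HeLa cells grown in EMEM with 10% FBS were seeded at 2×10^3 per well and left overnight at 37 °C, 5% CO2. They were exposed to two-fold serial dilutions from DMSO stocks (DMSO ≤0.1%) in duplicate for 72 h. Cells were fixed in glutaraldehyde, stained with 0.2% neutral red and lysed in acid ethanol, then read at 550 nm against DMSO controls. The value reported is MNTD, the highest concentration giving 100% survival.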

[3] = Selectivity ratio of CC50 for human HeLa cells to IC50 for Plasmodium falciparum MRC-02; assay type: ADME, cell-based; conditions: read-out: Ratio CC50/IC50
Summary of the method: (§2)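 The IC50 came from sorbitol-synchronized ring-stage cultures at 1–1.5% parasitemia in human B+ erythrocytes in RPMI-1640/HEPES with 10% AB+ serum, given two-fold dilutions (ethanol ≤0.5% final). Cultures ran 24 h at 37 °C in duplicate, and schizonts per 100 asexual parasites were counted on Giemsa smears.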

[4] = system: Plasmodium falciparum; assay: Antiplasmodial activity against chloroquine-resistant Plasmodium falciparum RKL09 infected in human erythrocyte assessed as inhibition of schizont maturation after 24 hrs; assay type: functional, organism-based; conditions: RKL09, 24 h; summary of the method: as §1
[5] = Selectivity ratio, CC50 for human HeLa cells to IC50 for Plasmodium falciparum RKL09; assay type: ADME, cell-based; conditions: read-out: Ratio CC50/IC50; summary of the method: as §2
[6] = Inhibition of beta-hematin formation by BHIA assay; assay type: functional
Summary of the method: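 Compounds (6 to 0.3 mM) were incubated with hematin in the presence of glacial acetic acid at 37 °C for 24 h. Water or ethanol served as controls. The pellet was washed with DMSO to remove unconverted hematin, and the remaining β-hematin was dissolved in 0.1 N NaOH. Absorbance was read at 405 nm to derive BHIA50.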

[7] = system: Plasmodium berghei; assay: Antimalarial activity against Plasmodium berghei ANKA infected in Swiss albino mice (Mus musculus) assessed as suppression of parasitemia at 8 mg/kg/day, perorally for 4 days; assay type: functional; conditions: route oral
Summary of the method: (§3)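 Peters' 4-day suppressive test in male Swiss albino mice (18–20 g), five per group. Mice were infected intraperitoneally with about 30% P. berghei-infected donor erythrocytes, then dosed orally 4 h later and on days 0–3. Controls received the suspending solvent. Giemsa-stained tail smears were read on days 4 and 7; % suppression was calculated against controls. Survival was followed for 28 days for MST.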

[8] = system: Plasmodium berghei; assay: Antimalarial activity against Plasmodium berghei ANKA infected in Swiss albino mice (Mus musculus) assessed as mean survival time at 8 mg/kg/day, perorally for 4 days measured after 28 days; assay type: functional, organism-based; summary of the method: as §3
[9] = system: Plasmodium berghei; assay: Antimalarial activity against Plasmodium berghei ANKA infected in Swiss albino mice (Mus musculus) assessed as suppression of parasitemia at 50 mg/kg/day, perorally for 4 days; assay type: functional; conditions: route oral; summary of the method: as §3
[10] = system: Plasmodium berghei; assay: Antimalarial activity against Plasmodium berghei ANKA infected in Swiss albino mice (Mus musculus) assessed as mean survival time at 50 mg/kg/day, perorally for 4 days measured after 28 days; assay type: functional; conditions: route oral
Summary of the method: (§4)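 Peters 4-day suppressive test in male Swiss albino mice (18–20 g), groups of five. Mice inoculated intraperitoneally with P. berghei ANKA-infected erythrocytes from a donor mouse. Oral dosing began 4 h later and was given once daily on days 0–3. Vehicle controls received the suspending solvent. Mean survival time was taken from deaths over a 28-day observation period.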

[11] = system: Plasmodium berghei; assay: Antimalarial activity against Plasmodium berghei ANKA infected in Swiss albino mice (Mus musculus) assessed as suppression of parasitemia at 25 mg/kg/day, perorally for 4 days; assay type: functional; conditions: route oral; summary of the method: as §3
[12] = system: Plasmodium berghei; assay: Antimalarial activity against Plasmodium berghei ANKA infected in Swiss albino mice (Mus musculus) assessed as mean survival time at 25 mg/kg/day, perorally for 4 days measured after 28 days; assay type: functional; conditions: route oral; summary of the method: as §4

Structure (SMILES)	IC50 [1]	MNTC at 72 h [2]	selectivity ratio [3]	IC50 [4]	selectivity ratio [5]	IC50 [6]	Activity [7]	Activity [8]	Activity [9]	Activity [10]	Activity [11]	Activity [12]
O=C(c1cccnc1)N1N=C(c2ccc(O)cc2)CC1c1cccc(Br)c1 (centres undefined)	0.026 µM	3060 nM	118	0.0786 µM	39	2060 µM	–	–	–	–	–	–
Cc1ccc(C2CC(c3ccc(O)cc3)=NN2C(=O)c2cccnc2)cc1 (centres undefined)	0.0555 µM	2190 nM	39.4	0.0887 µM	24.6	1570 µM	–	–	–	–	–	–
O=C(c1cccnc1)N1N=C(c2ccc(O)cc2)CC1c1ccccc1 (centres undefined)	0.0304 µM	1880 nM	61.7	0.131 µM	14.4	1580 µM	–	–	–	–	–	–
CCOc1ccc(C2CC(c3ccc(O)cc3)=NN2C(=O)c2cccnc2)cc1OC (centres undefined)	–	3560 nM	47.5	–	16.6	2390 µM	–	–	–	–	–	–
CCN(CC)CCCC(C)Nc1ccnc2cc(Cl)ccc12.O=P(O)(O)O.O=P(O)(O)O (centres undefined) [CHLOROQUINE PHOSPHATE]	–	66200 nM	–	–	–	1890 µM	100%	Active	–	–	–	–
O=C(c1cccnc1)N1N=C(c2ccc(O)cc2)CC1c1ccccc1Br (centres undefined)	0.0272 µM	3810 nM	140	0.064 µM	59.6	1820 µM	–	–	47.52%	10.3 days	34.98%	9 days
O=C(c1cccnc1)N1N=C(c2ccc(O)cc2)CC1c1ccc(Cl)cc1Cl (centres undefined)	0.0375 µM	1250 nM	33.3	0.068 µM	18.4	1530 µM	–	–	68.93%	13.2 days	60.55%	11.6 days
O=C(c1cccnc1)N1N=C(c2ccc(O)cc2)CC1c1cccc([N+](=O)[O-])c1 (centres undefined)	0.106 µM	3750 nM	35.2	0.423 µM	8.85	2070 µM	–	–	–	–	–	–
COc1cc(C2CC(c3ccc(O)cc3)=NN2C(=O)c2cccnc2)cc(OC)c1OC (centres undefined)	0.0265 µM	828 nM	31.2	0.0425 µM	19.5	1700 µM	–	–	43.7%	11 days	32.78%	9 days
Cc1ccccc1C1CC(c2ccc(O)cc2)=NN1C(=O)c1cccnc1 (centres undefined)	0.0625 µM	1810 nM	29	0.102 µM	17.8	2430 µM	–	–	–	–	–	–
COc1ccc(Br)cc1C1CC(c2ccc(O)cc2)=NN1C(=O)c1cccnc1 (centres undefined)	0.0495 µM	2660 nM	53.7	0.242 µM	11	1890 µM	–	–	–	–	–	–

Reference: ChEMBL document CHEMBL1156771, “Synthesis and antimalarial evaluation of 1, 3, 5-trisubstituted pyrazolines” (Eur J Med Chem, 2010)
